# Screens deposited in PubChem BioAssay by Johns Hopkins Ion Channel Center.
# hERG protect = hERG (human) protection from proarrhythmic block; Q12809; CHO-hERG, FluxOR thallium flux, dofetilide IC70 present; activation (rescue from dofetilide block), less the hit threshold, % at 10 µM; hit rate 0.51% among 310,000; AID 1511;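 active = activation above the mean of controls blocked by dofetilide plus 5 SD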;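 also: thallium influx through hERG after potassium depolarization seen as dye fluorescence rise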
# KCNQ1 pot = potentiators or activators of human KCNQ1 potassium channel. P51787. CHO-K1 KCNQ1, thallium flux FluxOR fluorescence; stronger effect = higher value. B-score at 10 µM. hit rate 0.35% among 310,000;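 active = fluorescence ratio B-score, a plate-corrected score, at least three library SD, with initial intensity B-score within 5 SD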
#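 Assay system: stable KCNQ1 CHO-K1 line; medium: assay buffer, equal DMSO in all wells; timing: 90 min dye loading and 20 min compound exposure, both at room temperature; technique: kinetic FluxOR thallium fluorescence, 10-s 1-Hz baseline, 110-s post-stimulus read; read-out basis: B score of baseline-normalized fluorescence ratio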
# KCNQ1 inh = inhibitors of human KCNQ1 potassium channel | P51787 | hit rate 1.3% among 310,000 | CHO-K1 KCNQ1, FluxOR thallium flux fluorescence; stronger effect = higher value | B-score at 10 µM | AID 2642;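 active = compounds whose thallium flux B-score, printed positive for inhibition, exceeds three library SD while starting fluorescence stays within three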;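 also: channel opened by potassium depolarization with thallium stimulus after 20 min compound exposure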
# Kir21 block = inhibitors of mouse Kir2.1 inward-rectifier potassium channel; B-score at 10 µM; AID 1672; P35561; HEK293-Kir2.1, FluxOR thallium flux fluorescence; stronger effect = lower value; hit rate 0.85% among 310,000;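 active = fluorescence ratio B-score at or below minus 3 SD of library scores, with starting-brightness B-score within 2 SD, cut at about -4.2 in these data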;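 also: channel flux triggered by added potassium and thallium sulfate stimulus; B-score of peak minus minimum fluorescence over baseline after thallium stimulus; more negative B-score means stronger Kir2.1 block with less thallium influx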
# Target sequence (P35561 whole entry, looked up): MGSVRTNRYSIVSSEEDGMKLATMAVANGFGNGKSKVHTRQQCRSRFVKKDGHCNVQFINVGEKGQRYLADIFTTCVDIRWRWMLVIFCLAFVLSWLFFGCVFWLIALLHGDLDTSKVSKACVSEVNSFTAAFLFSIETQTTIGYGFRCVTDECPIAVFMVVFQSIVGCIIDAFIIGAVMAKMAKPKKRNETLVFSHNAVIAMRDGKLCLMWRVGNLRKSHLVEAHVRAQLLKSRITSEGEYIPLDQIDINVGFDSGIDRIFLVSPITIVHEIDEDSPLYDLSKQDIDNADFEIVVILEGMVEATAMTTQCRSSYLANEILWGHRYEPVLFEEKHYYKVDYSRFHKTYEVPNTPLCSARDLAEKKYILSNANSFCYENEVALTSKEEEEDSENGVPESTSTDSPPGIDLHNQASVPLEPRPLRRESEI
# KCNK9 block = blocks the human KCNK9 two-pore domain potassium channel; Q9NPC2; HEK293 KCNK9, FluxOR thallium flux fluorescence; stronger effect = lower value; B-score at 10 µM; hit rate 1.2% among 310,000; AID 488922;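 active = ratio B-score over 3 SD below the library mean, with starting fluorescence within 5 SD of its mean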;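 also: negative B-score means less thallium flux so channel inhibition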
# KCNK3 inh = human KCNK3 channel inhibition, primary screen. CHO-KCNK3 thallium flux, FluxOR fluorescence; stronger effect = lower value. B-score at 10 µM. hit rate 0.84% among 340,000. AID 602410;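 active = B-score under library mean minus 4 SD, starting fluorescence ratio at most library mean plus 5 SD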;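 also: more negative B-score means stronger inhibition of thallium flux through KCNK3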
# KCNQ1 block val = human KCNQ1 channel inhibition, validation assay | shares compounds with KCNQ1 inh | KCNQ1 cell line, FluxOR thallium flux fluorescence | inhibition, % at 10 µM | hit rate 93% among 1,600 | AID 588353;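 active = primary screen active, with duplicate mean exceeding buffer control mean plus 3 SD of buffer wells, cut at about 28% in these data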;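 also: 0% = buffer control ratio and 100% = XE991 inhibitor control ratio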
# CHO KCNQ1 ctr = KCNQ1 inhibitor counter-screen hit in parental CHO cells; fluorescence ratio (Tl flux) at 10 µM; parental CHO-K1, FluxOR thallium flux fluorescence ratio; stronger effect = lower value; zero means no signal rise above baseline; shares compounds with KCNQ1 inh; hit rate 21% among 1,600; AID 588366;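 active = mean of duplicate thallium-flux fluorescence ratios in parental host cells more than 5 SD below the buffer control mean, cut at about 0.38 in these data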;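 also: ratio is peak minus minimum fluorescence divided by baseline fluorescence; actives read low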
# KCNQ1 APC inh = confirmation of human KCNQ1 potassium channel inhibitors by electrophysiology; shares compounds with KCNQ1 inh; KCNQ1-CHO cells, automated patch clamp current; calls only at 10 µM; hit rate 20% among 490; AID 624120;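 active = KCNQ1 current drop exceeding 3 SD of negative control wells, seen in both duplicate runs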;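 also: steady state current during a 2 s step from -80 to +40 mV; negative values mean current inhibition and positive values mean potentiation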
# KCNQ2 spec = selectivity of KCNQ1 inhibitors: inhibition of rat KCNQ2 channel; shares compounds with KCNQ1 inh; KCNQ2 cells, FluxOR thallium flux fluorescence; inhibition, % at 10 µM; hit rate 71% among 1,600; AID 651746;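 active = mean percent inhibition of the KCNQ2 thallium signal more than 5 SD above the buffer-only control wells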;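 also: KCNQ2 expressed in CHO cells; 0% = buffer control wells and 100% = XE-991 inhibitor control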
# KCNQ1 KCNE1 spec = selectivity of KCNQ1 inhibitors: inhibition of human KCNQ1/KCNE1 channel. KCNQ1/KCNE1 cells, FluxOR thallium flux fluorescence. inhibition, % at 10 µM. shares compounds with KCNQ1 inh. AID 652147. hit rate 77% among 1,600;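 active = mean percent inhibition of duplicate wells above the buffer-only control mean plus 3 SD of those controls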;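 also: 0% = buffer only wells and 100% = XE-991 inhibitor control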
# Active calls of the source: *; i = inactive; · = no result shown; + = active, no number. Hits are enriched below; roughly 3.7% of the tested compounds scored in any of these assays.
SMILES,hERG protect,KCNQ1 pot,KCNQ1 inh,Kir21 block,KCNK9 block,KCNK3 inh,KCNQ1 block val,CHO KCNQ1 ctr,KCNQ2 spec,KCNQ1 KCNE1 spec,others
CCCn1c(=O)c(C(=O)NCCc2ccc(OC)cc2)c(O)c2ccccc21,-1,i,9*,-2.8,i,i,93*,0.48,91%*,77%*,KCNQ1 APC inh=i
COc1ccc(C)cc1NC(=O)C(NC(=O)c1cc(OC)c(OC)c(OC)c1)C(C)C (stereo not drawn),-3,i,i,-0.24,i,i,·,·,·,·,
Cc1cc(C)c(O)c(-c2cc(C(=O)Nc3ccc(S(=O)(=O)N4CCOCC4)cc3)[nH]n2)c1,-13,i,6*,0.02,i,i,133*,0.37*,94%*,+,
CCCCN(c1nc2ccccc2nc1Cl)S(=O)(=O)c1ccc(C)cc1,-24,i,11*,-1.6,i,i,107*,0.36*,118%*,144%*,
COc1ccc(C(=O)c2sc3nc(C)cc(-c4cccs4)c3c2N)cc1,-23,i,6*,0.77,i,i,195*,0.26*,i,i,
COc1cccc(NC(=O)CCN2CCN(C)CC2)c1,2,i,i,-0.58,i,i,·,·,·,·,
CC(C)(C)c1csc(NC(=O)Cc2ccc(S(=O)(=O)N3CCOCC3)s2)n1,-7,i,9*,-1.4,i,i,72*,0.47,i,96%*,
Cc1cc(O)c(/C=N/OCc2ccc(Cl)cc2Cl)c(=O)o1,-1,i,i,0.51,i,i,·,·,·,·,
COc1cc(OC)cc(C(=O)N[C@H](C(=O)OCC(=O)Nc2ccc3c(c2)OCO3)C(C)C)c1,·,·,·,·,·,i,·,·,·,·,
COc1ccc(-c2csc(NC(=O)C3CC(=O)N(Cc4ccccc4)C3)n2)cc1OC (stereo not drawn),-12,i,6*,1.3,i,i,123*,0.38,93%*,163%*,KCNQ1 APC inh=i
Cc1cccc(C)c1NC(=S)NCCSc1ccc(Cl)cc1,-15,i,6*,-2.1,i,i,90*,0.43,110%*,96%*,KCNQ1 APC inh=i
O=C(O)c1ccc(/C=C/c2ccc3cccc(O)c3n2)cc1,-10,i,i,1.1,i,i,·,·,·,·,
CCOC(=O)c1cc(C(C)(C)C)oc1CNC(=O)c1c(C)oc2c1CCCC2,-23,i,10*,-0.02,i,i,141*,0.38,120%*,142%*,KCNQ1 APC inh=i
CCOc1ccccc1N1CCN(S(=O)(=O)c2ccc3c4c(cccc24)C(=O)N3)CC1,-7,i,7*,0.21,i,i,69*,0.49,i,79%*,
CC1CN(c2nc3ccccc3nc2SCC(=O)Nc2cccc(C(F)(F)F)c2)CC(C)O1 (stereo not drawn),-5,i,10*,-1.3,i,-15*,120*,0.4,126%*,171%*,KCNQ1 APC inh=i
O=C(c1cnn(-c2ccccc2)c1-n1cccc1)N1CCN(C2CCCCC2)CC1,-5,i,i,0.77,i,i,·,·,·,·,
CCN(CC)C(=O)CSc1nc2ccccc2c(=O)n1CC,-10,i,i,0.52,i,i,·,·,·,·,
COc1ccc(NC(=S)NCCSc2ccc(Cl)cc2)c(OC)c1,-7,i,i,-0.93,i,i,·,·,·,·,
Cc1cccc(-c2nc(Nc3ccc(N4CCOCC4)cc3)c3ccccc3n2)c1,-8,i,13*,0.64,i,i,108*,0.43,90%*,148%*,KCNQ1 APC inh=i
Cc1cc(=O)[nH]c(SCC(=O)OCc2ccccc2)c1C#N,-7,i,i,-0.45,i,i,·,·,·,·,
O=C(Nc1nc(-c2cccs2)c(C(=O)C(F)(F)F)s1)c1ccccc1,-12,i,7*,2.5,i,i,25*,0.48,i,i,
COc1ccccc1-n1cc(CN2CCCC(CO)(Cc3cccc(Cl)c3)C2)cn1 (stereo not drawn),-14,i,i,-1.5,i,i,·,·,·,·,
Cc1ccc(N2C(=O)c3ccccc3C2C(=O)c2ccc(C)c(C)c2O)cc1 (stereo not drawn),-6,i,7*,1.9,i,i,90*,0.37*,103%*,74%*,
CCOC(=O)C1CCCN(C(=O)c2ccc(C)c(NC(=O)C3=C(C)OCCS3)c2)C1 (stereo not drawn),-6,i,i,0.32,i,i,·,·,·,·,
N#Cc1ccsc1NC(=O)CCc1ccccc1,-17,i,i,2,i,i,·,·,·,·,
SMILES,hERG protect,KCNQ1 pot,KCNQ1 inh,Kir21 block,KCNK9 block,KCNK3 inh,KCNQ1 block val,CHO KCNQ1 ctr,KCNQ2 spec,KCNQ1 KCNE1 spec,others
O=C(Nc1ccc(OC(F)F)c(Cl)c1)Nc1ccc2c(c1)OCO2,-3,i,7*,-1.6,i,i,84*,0.45,i,i,
Clc1ccc2[nH]c(-c3ccccc3)cc2c1,-3,i,9*,-0.05,i,i,131*,0.52,92%*,132%*,KCNQ1 APC inh=i
O=C(c1cc(-c2ccc(Cl)cc2)n(-c2cc(Cl)ccc2Cl)n1)N1CCOCC1,-7,i,7*,-0.18,i,i,62*,0.48,81%*,86%*,
COc1ccc(C(=O)C2CCCN(Cc3cccn3-c3ccc(Cl)cn3)C2)c(OC)c1 (stereo not drawn),-22,i,11*,-2.3,i,i,82*,0.49,85%*,i,
COc1ccc(N(C(=O)Cn2nnc(-c3ccccc3F)n2)C(C(=O)NCC2CCCO2)c2ccc(Cl)cc2)cc1 (stereo not drawn),-4,i,i,-0.1,i,i,·,·,·,·,
S=C(NCCSCc1ccc(Cl)c(Cl)c1)Nc1ccccc1,-7,i,11*,0.66,i,i,76*,0.39,80%*,65%*,
COc1ccc(-c2cccc(NS(=O)(=O)c3cc([N+](=O)[O-])c(C)c([N+](=O)[O-])c3)c2)nn1,-15,i,i,0,i,i,·,·,·,·,
COC(=O)CN1C(c2ccccc2O)Nc2ccc(Br)cc2C1c1ccccc1 (stereo not drawn),-10,i,8*,0.14,-6.6*,i,98*,0.36*,86%*,132%*,
Cc1c(S(=O)(=O)N2CCCC(C(=O)O)C2)cnn1C (stereo not drawn),-7,i,i,-0.76,i,i,·,·,·,·,
Cc1cc2nc(CCN(C(=S)NCC(C)C)C3CCCC3)[nH]c2cc1C,-11,i,8*,0.56,i,i,167*,0.43,101%*,i,KCNQ1 APC inh=i
